This note sets out measurements from PMC10791069 (SLAS discovery : advancing life sciences R & D, 2019).

Test [1] has as its system HEK 293 cells. Kind of test: CellTiter-Glo cytotoxicity qHTS, HEK 293. In kind it is cell-based, human. To be noted: for cell killing of HEK 293 cells (in words): 48 hr; for EC50: read-out: EC50 HEK 293; for cell killing of HEK 293 compared with cancer cell line KB-3–1 (in words): pan-active outliers, 12 dose-point confirmation. In outline:
(§1)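 HEK 293 (250 cells/well) or NIH 3T3 (400 cells/well) are seeded in 5 μL. Dosing: annotated library 8-pt (0.6 nM–46 μM) or 11-pt (0.8 nM–46 μM); diversity library 4-pt, mostly 115, 58, 12 and 2.3 μM; cherry-picks confirmed over 12 points, 0.3 nM–46 μM final. Incubate 48 hr at 37 °C, then read CellTiter-Glo luminescence after 10 min. Normalize to DMSO and 9.2 μM bortezomib; EC50 from a four-parameter logistic fit.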
For orientation: In ATP-based viability assays light output follows the ATP content of the culture.

Test [2] concerns NIH 3T3 cells. Briefly: CellTiter-Glo cytotoxicity qHTS, NIH 3T3. The test is classed as cell-based, murine. Particulars: for cell killing of NIH 3T3 cells (in words): 48 hr; for EC50: read-out: EC50 NIH 3T3; for cell killing of NIH 3T3 compared with cancer cell line KB-3–1 (in words): pan-active outliers, 12 dose-point confirmation. A digest of the protocol:
as §1

The subject of test [3] is CRL-7250 cells. Briefly: CellTiter-Glo cytotoxicity qHTS, CRL-7250. In kind it is cell-based, human. Particulars: for cell killing of CRL-7250 cells (in words): CellTiter-Glo, 48 hr. A digest of the protocol:
(§2)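 CRL-7250 (primary) or HaCat cells are seeded at 500 cells/well in 5 μL medium. Test compound is pin-transferred as an 8-pt series (0.6 nM–46 μM, 1:5) or an 11-pt series (0.8 nM–46 μM, 1:3). Incubate 48 hr at 37 °C and 85% humidity. Add CellTiter-Glo and read luminescence after 10 min at room temperature. Normalize to DMSO (0%) and 9.2 μM bortezomib (−100%); EC50 comes from a four-parameter logistic fit.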

Test [4] deals with KB 3–1 cells. Briefly: CellTiter-Glo cytotoxicity qHTS, KB 3-1. The test is classed as cell-based, human. To be noted: for cell killing of KB 3–1 cells (in words): 48 hr; for EC50: read-out: EC50 KB 3–1. A digest of the protocol:
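HeLa-derived KB 3–1 cells are seeded at 500 cells/well in 5 μL. Annotated library is tested 8-pt (0.6 nM–46 μM, 1:5) or 11-pt (0.8 nM–46 μM, 1:3); cherry-picks are retested 12-pt, 0.3 nM–46 μM final. Incubate 48 hr at 37 °C, then read CellTiter-Glo luminescence after 10 min at room temperature. Normalize to DMSO and 9.2 μM bortezomib; EC50 from a four-parameter logistic fit.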

Test [5] has as its target Photinus pyralis luciferase (Photinus pyralis, UniProt P08659). Kind of test: Firefly luciferase inhibition assay. The test is classed as biochemical. Particulars: read-out: EC50 Luciferase; 10 nM Photinus pyralis luciferase, 10 μM ATP, 10 μM D-Luciferin.
Test [6] concerns the target T1, CTG engineered firefly luciferase (Photuris pensylvanica, UniProt Q27757).
T1 sequence (Q27757 1-545): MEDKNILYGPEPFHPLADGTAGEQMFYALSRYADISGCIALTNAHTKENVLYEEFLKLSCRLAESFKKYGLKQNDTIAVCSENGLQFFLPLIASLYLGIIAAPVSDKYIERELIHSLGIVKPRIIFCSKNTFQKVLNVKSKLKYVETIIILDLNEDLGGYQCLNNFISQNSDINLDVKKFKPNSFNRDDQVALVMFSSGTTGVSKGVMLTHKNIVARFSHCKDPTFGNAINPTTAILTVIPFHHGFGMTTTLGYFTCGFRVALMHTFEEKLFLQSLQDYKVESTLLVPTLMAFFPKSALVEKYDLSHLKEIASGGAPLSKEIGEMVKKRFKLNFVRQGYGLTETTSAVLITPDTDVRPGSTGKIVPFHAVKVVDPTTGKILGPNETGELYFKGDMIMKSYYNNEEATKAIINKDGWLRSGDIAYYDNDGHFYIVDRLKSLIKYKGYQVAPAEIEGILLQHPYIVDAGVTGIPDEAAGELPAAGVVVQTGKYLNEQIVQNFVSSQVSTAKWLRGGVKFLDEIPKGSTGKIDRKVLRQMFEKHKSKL
Briefly: CellTiter-Glo luciferase counter-assay. In kind it is biochemical. To be noted: read-out: EC50 CTG Luciferase; cell-free media with CTG and ATP added as substrate.

Test [7] deals with HEK293 cells. Briefly: Bright-field microscopy of treated cells. In kind it is cell-based, human. To be noted: 48 hr, at concentrations suggested to be cytotoxic by CTG dose-response data.
In test [8] the test system is HaCat cells. Kind of test: CellTiter-Glo cytotoxicity qHTS, HaCat. In kind it is cell-based, human. A digest of the protocol: as §2
The mark [9] stands for this setting: CellTiter-Glo, 48 hr incubation.

Like-named read-outs stand apart in the source and are kept apart here.

Sequence of Photinus pyralis luciferase (P08659 whole entry): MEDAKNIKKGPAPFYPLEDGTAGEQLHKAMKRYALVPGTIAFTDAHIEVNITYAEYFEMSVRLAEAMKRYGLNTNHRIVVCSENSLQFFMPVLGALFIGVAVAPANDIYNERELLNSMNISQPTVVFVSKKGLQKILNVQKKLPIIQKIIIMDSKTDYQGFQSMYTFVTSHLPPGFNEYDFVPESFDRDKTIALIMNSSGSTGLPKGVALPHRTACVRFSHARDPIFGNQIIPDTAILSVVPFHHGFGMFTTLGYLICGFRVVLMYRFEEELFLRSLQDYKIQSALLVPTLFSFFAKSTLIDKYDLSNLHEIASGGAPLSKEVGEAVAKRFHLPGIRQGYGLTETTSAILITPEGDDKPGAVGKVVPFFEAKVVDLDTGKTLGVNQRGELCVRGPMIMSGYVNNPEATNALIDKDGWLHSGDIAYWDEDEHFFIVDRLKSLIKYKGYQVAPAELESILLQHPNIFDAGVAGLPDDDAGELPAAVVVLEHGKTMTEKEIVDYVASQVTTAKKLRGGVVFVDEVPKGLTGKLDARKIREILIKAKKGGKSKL

Take `c1cc(-c2cnn3cc(-c4ccc(N5CCNCC5)cc4)cnc23)c2cccnc2c1` [LDN-212854]: the “cell killing of HEK 293 cells (in words)” value in test [1] (CellTiter-Glo) is “partial killing”. For the same compound, the results for the concentration giving a half-maximal response (EC50) in test [1] (setting [9]) and in test [4] (setting [9]) were 16400 nM and 4100 nM, respectively. Further, in test [2] (CellTiter-Glo), the “cell killing of NIH 3T3 cells (in words)” value was “no effect”. In addition, the “cell killing of CRL-7250 cells (in words)” value in test [3] was “no effect”. Also, the “cell killing of KB 3–1 cells (in words)” value in test [4] (CellTiter-Glo) is listed as “complete killing”.
As to `COc1cccc(-c2ncc3c(n2)OCCN(c2ccccc2)C3=O)c1` [NCGC00413522], the EC50 in test [5] amounted to 890 nM; in test [6] it was 26.6 µM. The “cell growth by bright-field microscopy” value in test [7] is “unaffected cell growth”.
Take `O=C1c2cnc(-c3cc4ccccc4o3)nc2OCCN1c1ccccc1` [NCGC00413607]: the EC50 is 80 nM in test [5] and 7.3 µM in test [6]. Moreover, the “cell growth by bright-field microscopy” value in test [7] is reported as “unaffected cell growth”.
On to `O=C(c1ccc(Cl)cc1)N1CCOCC2(CN(Cc3cc(F)cc(F)c3)C2)C1` [NCGC00419015], for which the EC50 in test [1] (setting [9]) came out at 510 nM; in test [2] (setting [9]), 720 nM; in test [4] (setting [9]), 640 nM.
On to `Cc1nn2c(c1-c1ccccc1-c1ccccc1)N(CC1CC1)CCC2` [NCGC00420435], for which the “cell killing of HEK 293 compared with cancer cell line KB-3–1 (in words)” value in test [1] was “greater cell killing”. In test [2], the “cell killing of NIH 3T3 compared with cancer cell line KB-3–1 (in words)” value is “greater cell killing”.
In the case of `Cc1nn2c(c1-c1ccccc1Oc1ccccc1)N(Cc1ccccc1O)CCC2` [NCGC00420455], in test [1], the “cell killing of HEK 293 compared with cancer cell line KB-3–1 (in words)” value is “greater cell killing”. Also, the “cell killing of NIH 3T3 compared with cancer cell line KB-3–1 (in words)” value in test [2] is listed as “greater cell killing”.
On to `Cc1nn2c(c1-c1ccccc1-c1ccccc1)N(Cc1ccc(O)cc1)CCC2` [NCGC00420512], for which, in test [1], the “cell killing of HEK 293 compared with cancer cell line KB-3–1 (in words)” value is listed as “greater cell killing”. The “cell killing of NIH 3T3 compared with cancer cell line KB-3–1 (in words)” value in test [2] is reported as “greater cell killing”.
As to `O=C(Nc1ccccc1)OC[C@H]1C[C@@H]2CCN1C[C@@H]2c1cc(C2CCCC2)nc(-c2ccncc2)n1` [NCGC00421344], the “potency in HEK 293 cell relative to the other two cell lines (NIH 3T3, KB 3–1)” value in test [1] (CellTiter-Glo EC50 comparison) is given as > 10 fold.
For the compound `COc1ncc2cc(C(=O)Nc3cc(C(=O)NCc4cccc(Cl)c4)ccc3Cl)c(=O)[nH]c2n1` [TC-S7004], the “cell killing of HEK 293 cells (in words)” value in test [1] (CellTiter-Glo) is on record as “no effect”. Also, in test [2] (CellTiter-Glo), the “cell killing of NIH 3T3 cells (in words)” value was “no effect”. Also, the “cell killing of CRL-7250 cells (in words)” value in test [3] was “no effect”. Moreover, the “cell killing of HaCat cells (in words)” value in test [8] (CellTiter-Glo, 48 hr) is “no effect”. Also, the “cell killing of KB 3–1 cells (in words)” value in test [4] (CellTiter-Glo) is recorded as “complete killing”. In addition, in test [4] (setting [9]), the EC50 is 3200 nM.
Consider `CC(C)C[C@H](NC(=O)[C@@H](NC(=O)c1cccc(-c2ccccc2)n1)[C@@H](C)O)B(O)O` [delanzomib], for which the EC50 in test [1] (Homo sapiens, HEK293, 48 h) was 148 nM; in test [2] (Mus musculus, NIH3T3, 48 h), 82 nM; in test [3] (Homo sapiens, 48 h, read-out: EC50 CRL-7250), 205 nM; in test [8] (Homo sapiens, HaCaT, 48 h, read-out: EC50 HaCat) it was 326 nM; in test [4] (Homo sapiens, KB 3-1, 48 h), 186 nM.

Broadly, the EC50 is the concentration that produces a half-maximal response.
